This is an account of results in ChEMBL document CHEMBL1132388, “A ureido-thioisobutyric acid (GW9578) is a subtype-selective PPARalpha agonist with potent lipid-lowering activity” (J Med Chem, 1999).

For one assay, the species on record is Rattus norvegicus. Put plainly: Minimum effective dose producing a 40-60% decrease in serum TLDL cholesterol in rats relative to vehicle -treated controls. Type of assay: functional. To be noted: read-out: MED.
Assay [1] concerns the target T1, Peroxisome proliferator-activated receptor alpha (Mus musculus, UniProt P23204).
T1 sequence (P23204 whole entry): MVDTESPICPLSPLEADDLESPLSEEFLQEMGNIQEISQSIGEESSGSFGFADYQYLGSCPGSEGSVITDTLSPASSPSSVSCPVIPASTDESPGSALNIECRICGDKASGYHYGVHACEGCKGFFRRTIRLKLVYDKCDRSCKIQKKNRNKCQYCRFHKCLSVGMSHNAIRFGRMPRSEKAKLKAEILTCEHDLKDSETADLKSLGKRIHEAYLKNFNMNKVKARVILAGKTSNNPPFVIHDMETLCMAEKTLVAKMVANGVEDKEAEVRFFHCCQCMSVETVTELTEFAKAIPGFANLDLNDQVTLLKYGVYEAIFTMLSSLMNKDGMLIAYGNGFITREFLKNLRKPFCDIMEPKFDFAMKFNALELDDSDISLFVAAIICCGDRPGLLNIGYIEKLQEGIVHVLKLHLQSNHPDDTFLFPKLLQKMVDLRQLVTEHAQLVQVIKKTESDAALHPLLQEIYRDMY
Nature of the assay: Compound was tested for its agonist activity against murine Peroxisome proliferator activated receptor alpha-Gal4 chimeric receptor transfected CV-1 cells. The assay is classed as functional, cell-based. Put shortly:
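PPAR-GAL4 chimeric receptor transiently transfected into CV-1 cells; reporter activity read after compound exposure, with concentrations tested up to 300 µM.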

Assay [2] deals with T2, Peroxisome proliferator-activated receptor gamma (Mus musculus, UniProt P37238).
T2 sequence (P37238 whole entry): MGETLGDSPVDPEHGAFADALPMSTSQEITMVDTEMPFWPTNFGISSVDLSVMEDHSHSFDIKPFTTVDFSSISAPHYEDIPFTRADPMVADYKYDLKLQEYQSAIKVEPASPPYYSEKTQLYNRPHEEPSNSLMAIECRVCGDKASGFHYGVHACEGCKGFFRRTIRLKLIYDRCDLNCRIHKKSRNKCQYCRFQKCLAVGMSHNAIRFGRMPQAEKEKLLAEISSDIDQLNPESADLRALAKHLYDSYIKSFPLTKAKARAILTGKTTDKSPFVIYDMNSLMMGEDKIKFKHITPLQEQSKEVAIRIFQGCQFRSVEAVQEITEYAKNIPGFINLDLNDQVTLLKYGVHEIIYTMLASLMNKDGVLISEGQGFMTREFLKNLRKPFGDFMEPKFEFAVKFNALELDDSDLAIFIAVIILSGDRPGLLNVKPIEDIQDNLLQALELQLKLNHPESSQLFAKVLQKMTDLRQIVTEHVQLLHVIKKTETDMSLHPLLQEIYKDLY
Put plainly: Compound was tested for its agonist activity against murine Peroxisome proliferator activated receptor gamma-Gal4 chimeric receptor in transfected CV-1 cells. Type of assay: functional, cell-based.

In assay [3] the target is T3, Peroxisome proliferator-activated receptor delta (Mus musculus, UniProt P35396).
T3 sequence (P35396 whole entry): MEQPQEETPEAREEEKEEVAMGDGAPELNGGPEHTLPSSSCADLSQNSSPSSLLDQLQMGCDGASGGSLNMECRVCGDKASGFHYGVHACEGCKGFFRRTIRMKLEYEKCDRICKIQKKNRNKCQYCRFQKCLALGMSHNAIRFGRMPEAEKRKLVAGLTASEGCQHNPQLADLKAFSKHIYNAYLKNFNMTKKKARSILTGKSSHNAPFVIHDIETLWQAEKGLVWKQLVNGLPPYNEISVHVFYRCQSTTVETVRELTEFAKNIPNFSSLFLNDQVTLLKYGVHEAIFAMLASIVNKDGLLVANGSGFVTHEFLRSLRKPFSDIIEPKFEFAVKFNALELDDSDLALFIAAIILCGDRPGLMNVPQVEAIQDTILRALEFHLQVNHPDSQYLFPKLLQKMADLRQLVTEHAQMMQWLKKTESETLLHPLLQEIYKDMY
Put plainly: Compound was tested for its agonist activity against murine Peroxisome proliferator activated receptor delta-GAL4 chimeric receptor in transfected CV-1 cells. The assay is classed as functional, cell-based.

The target in assay [4] is T4, Peroxisome proliferator-activated receptor delta (Homo sapiens, UniProt Q03181).
T4 sequence (Q03181 whole entry): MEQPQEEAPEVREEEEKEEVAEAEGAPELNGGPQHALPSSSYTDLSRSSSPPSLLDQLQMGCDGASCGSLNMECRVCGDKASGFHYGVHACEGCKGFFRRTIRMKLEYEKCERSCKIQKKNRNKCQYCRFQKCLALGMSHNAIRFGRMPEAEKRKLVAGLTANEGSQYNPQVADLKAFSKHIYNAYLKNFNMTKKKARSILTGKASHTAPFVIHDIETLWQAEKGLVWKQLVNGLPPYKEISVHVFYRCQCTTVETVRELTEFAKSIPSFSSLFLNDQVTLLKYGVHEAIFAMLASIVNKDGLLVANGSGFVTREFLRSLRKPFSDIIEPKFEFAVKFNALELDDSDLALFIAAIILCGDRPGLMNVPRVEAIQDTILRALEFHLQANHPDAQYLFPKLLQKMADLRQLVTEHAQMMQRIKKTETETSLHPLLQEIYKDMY
Put plainly: Compound was tested for agonist activity on human Peroxisome proliferator activated receptor delta-GAL4 chimeric receptor in transfected CV-1 cells. The assay is classed as functional, cell-based.

Assay [5] addresses T5, Peroxisome proliferator-activated receptor alpha (Homo sapiens, UniProt Q07869).
T5 sequence (Q07869 whole entry): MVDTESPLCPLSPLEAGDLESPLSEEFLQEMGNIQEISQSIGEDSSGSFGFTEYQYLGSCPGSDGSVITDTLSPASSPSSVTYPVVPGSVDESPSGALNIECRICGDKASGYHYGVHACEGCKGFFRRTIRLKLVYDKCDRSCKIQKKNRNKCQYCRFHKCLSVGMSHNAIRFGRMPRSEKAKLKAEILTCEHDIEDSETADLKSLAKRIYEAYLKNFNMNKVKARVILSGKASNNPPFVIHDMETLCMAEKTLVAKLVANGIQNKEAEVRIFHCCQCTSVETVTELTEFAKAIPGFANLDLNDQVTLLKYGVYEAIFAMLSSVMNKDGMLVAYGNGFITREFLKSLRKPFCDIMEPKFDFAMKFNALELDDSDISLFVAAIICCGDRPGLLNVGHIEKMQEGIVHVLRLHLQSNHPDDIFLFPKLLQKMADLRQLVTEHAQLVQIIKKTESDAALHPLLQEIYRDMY

The target of assay [6] is T6, Peroxisome proliferator-activated receptor gamma (Homo sapiens, UniProt P37231).
T6 sequence (P37231 whole entry): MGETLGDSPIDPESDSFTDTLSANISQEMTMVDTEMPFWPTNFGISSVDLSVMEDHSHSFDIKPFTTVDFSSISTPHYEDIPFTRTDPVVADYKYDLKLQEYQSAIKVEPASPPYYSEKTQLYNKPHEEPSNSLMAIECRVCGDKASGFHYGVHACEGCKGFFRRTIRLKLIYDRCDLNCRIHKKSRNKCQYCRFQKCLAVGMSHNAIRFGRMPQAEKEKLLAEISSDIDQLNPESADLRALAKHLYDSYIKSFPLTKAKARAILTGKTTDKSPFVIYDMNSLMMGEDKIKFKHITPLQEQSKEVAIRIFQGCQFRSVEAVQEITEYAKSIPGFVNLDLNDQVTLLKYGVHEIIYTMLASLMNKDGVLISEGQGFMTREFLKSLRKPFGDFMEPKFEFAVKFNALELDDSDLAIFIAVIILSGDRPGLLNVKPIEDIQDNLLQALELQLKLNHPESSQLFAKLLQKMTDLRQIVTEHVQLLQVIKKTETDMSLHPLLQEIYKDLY

Assay [7] addresses T4, Peroxisome proliferator-activated receptor delta. Put plainly: Compound was tested for agonist activity on human Peroxisome proliferator activated receptor delta-GAL4 chimeric receptor in transfected CV-1 cells; IA = Inactive. The assay is classed as functional, cell-based.
Assay [8] addresses T3, Peroxisome proliferator-activated receptor delta. Put plainly: Compound was tested for its agonist activity against murine Peroxisome proliferator activated receptor delta-GAL4 chimeric receptor in transfected CV-1 cells; IA = Inactive. The assay is classed as functional, cell-based.

`CCCCCCCN(CCc1ccc(SC(C)(C)C(=O)O)cc1)C(=O)Nc1ccc(F)cc1F` [GSK-9578]: the minimal effective dose in the assay filed under Rattus norvegicus stood at 0.2 mg/kg. In addition, the EC50 in assay [1] is 5 nM; in assay [2] it was 1500 nM; in [3], 2600 nM; in assay [4], 1400 nM.

Take `CCCCCCCN(CCc1ccc(OC(C)(C)C(=O)O)cc1)C(=O)Nc1ccc(F)cc1F`: the EC50 in assay [5] amounted to 790 nM; in assay [1], 10 nM; in assay [2] it was 400 nM; in [6], 200 nM; in assay [3], 3200 nM. For the same compound, the minimal effective dose in the assay filed under Rattus norvegicus was determined as 0.1 mg/kg.

Consider `CCCCCCCN(CCc1ccc(OC(C)(C)C(=O)O)cc1)C(=O)Nc1ccc(F)cc1`, for which the EC50 is 410 nM in assay [5]; 33 nM in [1]; 870 nM in assay [2]; 280 nM in assay [6]; 5500 nM in assay [3]; 3100 nM in [4]. The minimal effective dose in the assay listed under Rattus norvegicus came to 0.1 mg/kg.

Regarding `CC(C)(Oc1ccc(CCN(CCCCCC2CCCCC2)C(=O)Nc2ccc(F)cc2)cc1)C(=O)O`, the concentration giving a half-maximal response (EC50) amounted to 150 nM in [5]; 53 nM in assay [1]; 1000 nM in assay [2]; 1600 nM in assay [6]; 23000 nM in assay [3]. Moreover, the minimal effective dose in the assay filed under Rattus norvegicus stood at 1 mg/kg.

As to `CC(C)(Oc1ccc(CCNC(=O)c2ccc(Cl)cc2)cc1)C(=O)O` [BEZAFIBRATE], the minimal effective dose in the assay listed under Rattus norvegicus was determined as 50 mg/kg. Also, the EC50 in assay [1] was 90000 nM; in assay [2], 55000 nM; in assay [6], 60000 nM; in assay [3] it was 110000 nM; in assay [4] it was 20000 nM.

For `CC(C)(Oc1ccc(Cl)cc1)C(=O)O` [CLOFIBRIC ACID], the EC50 was 55000 nM in assay [5]; “Not Active” in [7]; 50000 nM in assay [1]; “Not Active” in [8]; above 300000 nM in assay [2]; above 300000 nM in [6].

For `CC(C)(Oc1ccc(CCN(C(=O)Nc2ccc(F)cc2F)C2CCCCCC2)cc1)C(=O)O`, the minimal effective dose in the assay listed under Rattus norvegicus was 1 mg/kg. For the same compound, the EC50 in assay [1] worked out at 120 nM; in [2] it was 12 nM; in [6], 6 nM; in assay [3], 1400 nM; in assay [4], 790 nM.

As to `CC(C)(Oc1ccc(C(=O)c2ccc(Cl)cc2)cc1)C(=O)O` [FENOFIBRIC ACID], the minimal effective dose in the assay filed under Rattus norvegicus was 50 mg/kg. For the same compound, the EC50 entry is “Not Active” in [7], “Not Active” in assay [8] and 250000 nM in [2].
